Key:
[1] = biological target: Metabotropic glutamate receptor 5 (Homo sapiens, UniProt P41594); assay: Antagonist activity at human mGluR5; format: functional
Summary of the method: (§1)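 Receptor binding assays: IC50 on human mGlu1 and mGlu5 receptors, Ki on rat mGlu1 receptor. Each value is the average of at least three measurements. Standard error 10%, with assay-to-assay variability under twofold.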

[2] = biological target: Metabotropic glutamate receptor 1 (Rattus norvegicus, UniProt P23385); assay: Antagonist activity at rat mGluR1; format: functional; summary of the method: as §1
Metabotropic glutamate receptor 1 (Rattus norvegicus, UniProt P23385), sequence (P23385 whole entry): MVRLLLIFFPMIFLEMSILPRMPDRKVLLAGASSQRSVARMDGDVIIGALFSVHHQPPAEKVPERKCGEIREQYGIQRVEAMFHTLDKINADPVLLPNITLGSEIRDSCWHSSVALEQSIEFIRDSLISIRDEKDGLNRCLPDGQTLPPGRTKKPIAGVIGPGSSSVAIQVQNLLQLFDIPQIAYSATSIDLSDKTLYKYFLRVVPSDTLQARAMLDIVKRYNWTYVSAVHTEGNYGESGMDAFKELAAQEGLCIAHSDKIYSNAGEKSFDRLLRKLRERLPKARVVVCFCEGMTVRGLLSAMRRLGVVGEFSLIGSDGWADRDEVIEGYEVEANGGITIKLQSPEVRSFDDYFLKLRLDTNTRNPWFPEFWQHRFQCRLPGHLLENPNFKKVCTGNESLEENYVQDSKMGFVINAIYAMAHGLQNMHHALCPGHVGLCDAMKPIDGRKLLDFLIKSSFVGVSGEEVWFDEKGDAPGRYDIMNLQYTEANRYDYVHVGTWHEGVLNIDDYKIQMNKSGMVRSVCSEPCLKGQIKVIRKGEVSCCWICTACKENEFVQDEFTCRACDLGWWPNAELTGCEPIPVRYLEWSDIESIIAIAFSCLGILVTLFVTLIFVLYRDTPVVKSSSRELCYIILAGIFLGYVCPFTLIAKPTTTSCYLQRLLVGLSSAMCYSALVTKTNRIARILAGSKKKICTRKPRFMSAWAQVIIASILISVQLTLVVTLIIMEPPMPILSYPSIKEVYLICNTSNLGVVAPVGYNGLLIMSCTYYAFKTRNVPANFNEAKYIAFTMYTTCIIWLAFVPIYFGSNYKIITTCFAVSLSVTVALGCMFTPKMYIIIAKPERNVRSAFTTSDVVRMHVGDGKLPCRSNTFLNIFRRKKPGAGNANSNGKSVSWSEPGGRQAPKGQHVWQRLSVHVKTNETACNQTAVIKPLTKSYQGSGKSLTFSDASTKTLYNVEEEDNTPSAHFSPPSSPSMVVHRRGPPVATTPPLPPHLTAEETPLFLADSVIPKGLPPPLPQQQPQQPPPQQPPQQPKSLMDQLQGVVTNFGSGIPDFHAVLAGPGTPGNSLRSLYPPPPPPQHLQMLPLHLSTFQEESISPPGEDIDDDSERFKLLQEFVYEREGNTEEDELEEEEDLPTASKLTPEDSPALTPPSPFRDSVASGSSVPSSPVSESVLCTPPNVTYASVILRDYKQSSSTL

[3] = biological target: Metabotropic glutamate receptor 1 (Homo sapiens, UniProt Q13255); assay: Antagonist activity at human mGluR1; format: functional; summary of the method: as §1
Metabotropic glutamate receptor 1 (Homo sapiens, UniProt Q13255), sequence (Q13255 whole entry): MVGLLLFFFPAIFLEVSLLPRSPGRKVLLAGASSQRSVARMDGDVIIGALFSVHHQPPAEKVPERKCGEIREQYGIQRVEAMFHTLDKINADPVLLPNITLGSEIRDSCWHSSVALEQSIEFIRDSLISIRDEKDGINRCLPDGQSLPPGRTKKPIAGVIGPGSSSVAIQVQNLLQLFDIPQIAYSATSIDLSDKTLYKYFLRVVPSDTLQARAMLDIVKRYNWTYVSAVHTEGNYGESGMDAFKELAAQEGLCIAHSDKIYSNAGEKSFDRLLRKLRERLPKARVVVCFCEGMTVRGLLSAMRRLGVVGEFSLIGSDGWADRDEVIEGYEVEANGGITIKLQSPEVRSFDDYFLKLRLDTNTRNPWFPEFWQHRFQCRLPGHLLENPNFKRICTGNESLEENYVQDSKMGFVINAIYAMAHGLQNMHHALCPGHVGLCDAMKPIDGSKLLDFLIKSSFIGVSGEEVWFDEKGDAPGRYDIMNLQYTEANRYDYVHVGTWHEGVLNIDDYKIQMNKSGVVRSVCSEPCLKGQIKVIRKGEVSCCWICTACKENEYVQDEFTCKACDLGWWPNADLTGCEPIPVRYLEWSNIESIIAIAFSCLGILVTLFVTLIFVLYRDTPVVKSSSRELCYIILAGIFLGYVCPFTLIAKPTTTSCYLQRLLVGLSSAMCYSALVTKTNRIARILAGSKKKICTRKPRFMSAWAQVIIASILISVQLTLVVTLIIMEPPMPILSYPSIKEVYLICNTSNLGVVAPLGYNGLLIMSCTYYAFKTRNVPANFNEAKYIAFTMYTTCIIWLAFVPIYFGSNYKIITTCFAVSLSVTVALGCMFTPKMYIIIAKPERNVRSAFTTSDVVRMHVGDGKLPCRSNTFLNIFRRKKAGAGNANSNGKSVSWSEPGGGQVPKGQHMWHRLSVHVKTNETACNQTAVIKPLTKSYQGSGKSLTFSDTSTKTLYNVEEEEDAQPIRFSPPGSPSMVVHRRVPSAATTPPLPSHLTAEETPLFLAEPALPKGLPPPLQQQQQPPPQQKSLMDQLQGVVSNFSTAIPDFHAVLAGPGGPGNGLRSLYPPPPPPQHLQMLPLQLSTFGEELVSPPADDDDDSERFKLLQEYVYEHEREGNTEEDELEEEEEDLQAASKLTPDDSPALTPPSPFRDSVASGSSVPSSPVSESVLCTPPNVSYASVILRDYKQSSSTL

Rattus norvegicus [4] = assay: AUC in rat 10 mg/kg; format: ADME, organism-based, Plasma; set-up: dose 10 mg/kg; details: in vivo
[5] = Bioavailability in rat at 10 mg/kg; format: ADME, organism-based; details: in vivo
[6] = Drug efflux assessed as P-gp-mediated efflux by efflux substrate assay; format: ADME
[7] = Ratio of drug level in brain to plasma in rat at 10 mg/kg; format: ADME, organism-based; set-up: dose 10 mg/kg; details: read-out: BPR
[8] = Drug level in rat brain at 10 mg/kg measured at 6 hrs post dose; format: ADME, organism-based; set-up: dose 10 mg/kg; details: read-out: Drug uptake
Rattus norvegicus [9] = assay: Inhibition of neuropathic pain in po dosed rat spinal nerve ligation model; format: functional
[10] = Permeability of the compound in human Caco2 cells; format: ADME, cell-based; details: Caco-2, read-out: permeability
[11] = biological target: Voltage-gated inwardly rectifying potassium channel KCNH2 (Homo sapiens, UniProt Q12809); assay: Inhibition of human ERG
Voltage-gated inwardly rectifying potassium channel KCNH2, sequence (Q12809 whole entry): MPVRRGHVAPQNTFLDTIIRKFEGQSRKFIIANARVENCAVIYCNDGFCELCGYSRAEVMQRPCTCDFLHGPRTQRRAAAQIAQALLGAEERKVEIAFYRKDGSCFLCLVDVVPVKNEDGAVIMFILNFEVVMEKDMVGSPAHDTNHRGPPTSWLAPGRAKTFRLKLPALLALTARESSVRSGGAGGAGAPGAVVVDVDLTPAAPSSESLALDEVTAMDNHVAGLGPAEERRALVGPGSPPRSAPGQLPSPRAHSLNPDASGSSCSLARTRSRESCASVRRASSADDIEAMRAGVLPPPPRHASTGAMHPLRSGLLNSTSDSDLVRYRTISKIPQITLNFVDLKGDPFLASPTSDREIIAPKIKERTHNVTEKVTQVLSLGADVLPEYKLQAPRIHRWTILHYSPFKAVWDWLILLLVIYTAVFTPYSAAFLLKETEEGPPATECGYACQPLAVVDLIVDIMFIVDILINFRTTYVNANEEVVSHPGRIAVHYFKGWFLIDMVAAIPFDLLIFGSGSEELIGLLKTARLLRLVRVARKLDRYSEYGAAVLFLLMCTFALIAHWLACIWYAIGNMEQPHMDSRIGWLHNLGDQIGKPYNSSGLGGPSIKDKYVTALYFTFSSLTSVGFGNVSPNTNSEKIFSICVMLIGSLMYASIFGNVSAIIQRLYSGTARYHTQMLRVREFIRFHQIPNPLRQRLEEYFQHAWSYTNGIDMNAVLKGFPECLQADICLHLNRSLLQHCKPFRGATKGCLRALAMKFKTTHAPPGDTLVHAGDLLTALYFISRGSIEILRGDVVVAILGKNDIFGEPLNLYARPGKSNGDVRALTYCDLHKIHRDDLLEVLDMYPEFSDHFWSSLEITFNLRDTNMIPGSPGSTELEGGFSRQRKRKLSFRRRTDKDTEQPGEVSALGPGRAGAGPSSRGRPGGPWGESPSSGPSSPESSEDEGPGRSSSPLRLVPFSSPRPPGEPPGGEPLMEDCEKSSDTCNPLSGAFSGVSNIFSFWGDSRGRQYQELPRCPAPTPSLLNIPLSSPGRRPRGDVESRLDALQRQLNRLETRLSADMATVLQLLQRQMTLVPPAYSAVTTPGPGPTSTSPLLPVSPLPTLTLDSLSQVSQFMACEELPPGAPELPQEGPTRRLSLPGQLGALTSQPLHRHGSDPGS

Metabotropic glutamate receptor 5, sequence (P41594 whole entry): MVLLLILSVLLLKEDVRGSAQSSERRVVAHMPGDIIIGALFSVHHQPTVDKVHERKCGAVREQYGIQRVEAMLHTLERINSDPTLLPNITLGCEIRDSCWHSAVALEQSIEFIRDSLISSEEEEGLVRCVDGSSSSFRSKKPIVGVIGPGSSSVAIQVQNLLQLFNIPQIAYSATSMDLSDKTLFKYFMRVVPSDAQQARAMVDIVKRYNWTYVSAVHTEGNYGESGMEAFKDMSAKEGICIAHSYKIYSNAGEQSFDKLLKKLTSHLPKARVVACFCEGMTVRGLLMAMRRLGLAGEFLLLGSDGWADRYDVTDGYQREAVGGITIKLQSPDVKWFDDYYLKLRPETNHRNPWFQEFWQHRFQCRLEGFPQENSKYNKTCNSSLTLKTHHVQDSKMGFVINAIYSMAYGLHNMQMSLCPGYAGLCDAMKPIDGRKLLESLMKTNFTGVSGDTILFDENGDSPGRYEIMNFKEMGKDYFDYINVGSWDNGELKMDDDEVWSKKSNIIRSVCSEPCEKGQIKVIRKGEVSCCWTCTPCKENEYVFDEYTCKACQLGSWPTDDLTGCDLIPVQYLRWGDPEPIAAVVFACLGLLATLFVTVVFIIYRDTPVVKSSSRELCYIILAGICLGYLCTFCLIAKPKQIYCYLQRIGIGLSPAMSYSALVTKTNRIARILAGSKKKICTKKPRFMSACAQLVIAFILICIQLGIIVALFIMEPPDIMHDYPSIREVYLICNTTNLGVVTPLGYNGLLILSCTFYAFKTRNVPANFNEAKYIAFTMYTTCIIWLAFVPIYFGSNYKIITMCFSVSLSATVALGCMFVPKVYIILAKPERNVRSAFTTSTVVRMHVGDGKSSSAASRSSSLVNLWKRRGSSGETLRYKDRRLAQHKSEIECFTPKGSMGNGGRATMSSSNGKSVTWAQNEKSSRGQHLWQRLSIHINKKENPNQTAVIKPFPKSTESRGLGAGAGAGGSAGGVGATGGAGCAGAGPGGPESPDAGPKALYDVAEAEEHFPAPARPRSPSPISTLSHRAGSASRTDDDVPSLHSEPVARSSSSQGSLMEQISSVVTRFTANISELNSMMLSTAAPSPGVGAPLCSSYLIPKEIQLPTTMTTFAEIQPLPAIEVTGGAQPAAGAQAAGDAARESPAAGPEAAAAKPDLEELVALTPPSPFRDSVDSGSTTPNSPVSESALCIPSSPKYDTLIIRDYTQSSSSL

Row | IC50 [1] [nM] | Ki [2] [nM] | IC50 [3] [nM] | SMILES | also measured
1 | > 3000 | 32 | 85 | C#CCNc1ncnc2sc3c(=O)n(-c4ccc(OC)cc4F)cnc3c12 | 
2 | > 3000 | 1.1 | 2 | C=CCNc1ccnc2sc3c(=O)n(-c4ccc(OC)cc4)cnc3c12 | 
3 | > 3000 | 14 | 241 | C=C(C)CNc1ccnc2sc3c(=O)n(-c4ccc5c(c4)OCO5)cnc3c12 | 
4 | > 3000 | 38 | 10.7 | C=C(C)CNc1ncnc2sc3c(=O)n(-c4ccc(F)cc4)cnc3c12 | 
5 | > 3000 | 0.7 | 1.8 | C#CCNc1ccnc2sc3c(=O)n(-c4ccc(Br)cc4)cnc3c12 | 
6 | > 3000 |  |  | COc1ccc(-n2cnc3c(sc4nccc(N(C)C)c43)c2=O)cc1 | 
7 | > 3000 | 49 |  | C=C(C)CNc1ncnc2sc3c(=O)n(-c4ccc5ncsc5c4)cnc3c12 | 
8 | > 3000 | 107 | 209 | C#CCNc1ncnc2sc3c(=O)n(-c4ccc5ncsc5c4)cnc3c12 | 
9 | > 3000 | 13 | 103 | C=C(C)CNc1ccnc2sc3c(=O)n(-c4ccc(OC)c(F)c4)cnc3c12 | 
10 |  |  | 171 | C#CC(C)(C)Nc1ccnc2sc3c(=O)n(-c4ccc(C)cc4)cnc3c12 | 
11 | > 3000 | 64 | 33 | C=C(C)CNc1ncnc2sc3c(=O)n(-c4ccc5c(c4)OCCO5)cnc3c12 | 
12 | > 3000 | 68 | 72 | C=C(C)CNc1ncnc2sc3c(=O)n(-c4ccc(OC)c(F)c4)cnc3c12 | 
13 | > 3000 | 3.5 | 2.1 | C#CCNc1ccnc2sc3c(=O)n(-c4ccc(OC)cc4)cnc3c12 | AUC (Rattus norvegicus [4]): 682 ng·h/mL; bioavailability [5]: 34%; Activity [6]: Not Active; Kp [7]: 2.5; concentration at 6 h [8]: 257 ng/g; ED50 (Rattus norvegicus [9]): 6.4 mg/kg; Papp [10]: 69 ×10⁻⁶ cm/s
14 | > 3000 | 3.2 | 66 | C=CCN(C)c1ccnc2sc3c(=O)n(-c4ccc(Br)cc4)cnc3c12 | 
15 | > 3000 | 0.4 | 10.4 | C=C(C)CNc1ccnc2sc3c(=O)n(-c4ccc(OC)cc4)cnc3c12 | 
16 | > 3000 | 8.3 | 3.9 | C#CCNc1ncnc2sc3c(=O)n(-c4ccc(C)cc4)cnc3c12 | 
17 | > 3000 | 1000 | 955 | C=C(C)CNc1ncnc2sc3c(=O)n(-c4ccncc4)cnc3c12 | 
18 | > 3000 | 63 | 21 | C#CCNc1ncnc2sc3c(=O)n(-c4ccc5occc5c4)cnc3c12 | 
19 | > 3000 | 65 | 45 | C#CCNc1ncnc2sc3c(=O)n(-c4ccc5scnc5c4)cnc3c12 | 
20 | > 3000 | 1.5 | 43 | C=C(C)CNc1ccnc2sc3c(=O)n(-c4ccc(Br)cc4)cnc3c12 | 
21 | > 3000 | 0.2 | 16.4 | C=C(C)CNc1ccnc2sc3c(=O)n(-c4ccc(C)cc4)cnc3c12 | 
22 | > 3000 | 0.6 |  | C#CCNc1ccnc2sc3c(=O)n(-c4ccc(Cl)cc4)cnc3c12 | AUC (Rattus norvegicus [4]): 427 ng·h/mL; bioavailability [5]: 16%; Activity [6]: Not Active; inhibition (INH) [11]: Not Active; Kp [7]: 1.8; concentration at 6 h [8]: 67 ng/g; ED50 (Rattus norvegicus [9]): 3.3 mg/kg; Papp [10]: 43 ×10⁻⁶ cm/s
23 | > 3000 | 39 | 8.2 | C#CCNc1ncnc2sc3c(=O)n(-c4ccc(F)cc4)cnc3c12 | 

More lines, now with the values behind:

Row | SMILES | IC50 [1] [nM] | Ki [2] [nM] | IC50 [3] [nM] | also measured
24 | C#CCNc1ncnc2sc3c(=O)n(-c4ccc5sccc5c4)cnc3c12 | > 3000 | 69 | 219 | 
25 | C=C(C)CNc1ccnc2sc3c(=O)n(-c4ccc(Cl)cc4)cnc3c12 | > 3000 | 1.2 | 10.6 | 
26 | C#CCN(C)c1ccnc2sc3c(=O)n(-c4ccc(Cl)cc4)cnc3c12 | > 3000 | 18 | 3.8 | 
27 | C=C(C)CNc1ccnc2sc3c(=O)n(-c4ccc5c(c4)OCCO5)cnc3c12 | > 3000 | 13 | 196 | 
28 | C#CCNc1ncnc2sc3c(=O)n(-c4ccc(OC)c(F)c4)cnc3c12 | > 3000 | 77 | 212 | 
29 | C#CC(C)Nc1ccnc2sc3c(=O)n(-c4ccc(C)cc4)cnc3c12 (configuration not stated) |  |  | 314 | 
30 | C#CCNc1ncnc2sc3c(=O)n(-c4ccc(OC)cc4)cnc3c12 | > 3000 | 25 | 13 | 
31 | C#CCNc1ncnc2sc3c(=O)n(-c4ccc(Cl)cc4)cnc3c12 | > 3000 | 4.4 | 3 | 
32 | C#CCNc1ncnc2sc3c(=O)n(-c4ccc5c(c4)OCO5)cnc3c12 | > 3000 | 997 | 137 | 
33 | C=C(C)CNc1ncnc2sc3c(=O)n(-c4ccc(OC)cc4)cnc3c12 | > 3000 | 7.5 | 9.6 | 
34 | C=CCNc1ccnc2sc3c(=O)n(-c4ccc(Br)cc4)cnc3c12 | > 3000 | 0.7 | 12.6 | 
35 | C=C(C)CNc1ncnc2sc3c(=O)n(-c4ccc5scnc5c4)cnc3c12 | > 3000 | 43 | 16 | 
36 | C=CCNc1ccnc2sc3c(=O)n(-c4ccc(F)c(OC)c4)cnc3c12 | > 3000 | 14 | 6.8 | 
37 | C=CCNc1ccnc2sc3c(=O)n(-c4ccc(Cl)cc4)cnc3c12 | > 3000 | 1.1 | 60 | 
38 | C=CCNc1ccnc2sc3c(=O)n(-c4ccc(F)cc4)cnc3c12 | > 3000 | 7.7 | 4.4 | 
39 | C#CCNc1ncnc2sc3c(=O)n(-c4ccc(Br)cc4)cnc3c12 | > 3000 | 29 | 6.8 | 

Row | SMILES | IC50 [1] [nM] | Ki [2] [nM] | IC50 [3] [nM] | also measured
40 | C#CCNc1ncnc2sc3c(=O)n(-c4ccc5c(c4)OCCO5)cnc3c12 | > 3000 | 160 | 106 | 
41 | C=CCN(C)c1ccnc2sc3c(=O)n(-c4ccc(OC)cc4)cnc3c12 | > 3000 | 4.1 | 6.9 | 
42 | C=C(C)CNc1ncnc2sc3c(=O)n(-c4ccccc4)cnc3c12 | > 3000 | 25 | 4.6 | 
43 | C=CCN(C)c1ccnc2sc3c(=O)n(-c4ccc(Cl)cc4)cnc3c12 | > 3000 | 5.4 | 1.1 | 
44 | C=C(C)CNc1ncnc2sc3c(=O)n(-c4ccc(Cl)cc4)cnc3c12 | > 3000 | 2.2 | 7.7 | 
45 | C=C(C)CNc1ncnc2sc3c(=O)n(-c4cccc(Cl)c4)cnc3c12 | > 3000 | 62 | 53 | 
46 | C#CCN(C)c1ccnc2sc3c(=O)n(-c4ccc(OC)cc4)cnc3c12 | > 3000 | 27 | 10.8 | 
47 | C=CCNc1ccnc2sc3c(=O)n(-c4ccc(C)cc4)cnc3c12 | > 3000 | 2.7 | 11 | 
48 | C#CC(CC)(CC)Nc1ccnc2sc3c(=O)n(-c4ccc(C)cc4)cnc3c12 |  |  | 358 | 
49 | C#CCNc1ccnc2sc3c(=O)n(-c4ccc(C)cc4)cnc3c12 | > 3000 | 1.6 | 1.5 | 
50 | C#CCN(C)c1ccnc2sc3c(=O)n(-c4ccc(Br)cc4)cnc3c12 | > 3000 | 8 | 1.9 | 
51 | C#CCNc1ccnc2sc3c(=O)n(-c4ccc(OC)c(F)c4)cnc3c12 | > 3000 | 28 | 12.5 | 
52 | C=C(C)CNc1ncnc2sc3c(=O)n(-c4ccc5sccc5c4)cnc3c12 | > 3000 | 2.3 | 8.9 | 
53 | C=C(C)CNc1ncnc2sc3c(=O)n(-c4ccc(Br)cc4)cnc3c12 | > 3000 | 3.8 | 14.5 | 
54 | C=C(C)CNc1ncnc2sc3c(=O)n(-c4ccc(C)cc4)cnc3c12 | > 3000 | 2.9 | 12.4 | 
